In ChEMBL document CHEMBL3259728, “Design, synthesis and biological evaluation of some novel substituted quinazolines as antitumor agents” (2014):

What was measured:
Type in all cases: functional
SW-620 [1] = assay: Growth inhibition of human SW620 cells assessed as cell growth at 10^-5 M after 48 hrs by SRB assay; conditions: SW-620, 48 h, read-out: Activity
[2] = Growth inhibition of human MOLT4 cells assessed as cell growth at 10^-7 M after 48 hrs by SRB assay; conditions: MOLT-4, 48 h, read-out: Activity
DU-145 = assay: Growth inhibition of human DU145 cells assessed as cell growth at 10^-4 M after 48 hrs by SRB assay; conditions: DU-145, 48 h, read-out: Activity
Outline: (§1)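 Five-dose NCI panel protocol. Each dose (10^-4 to 10^-8 M, 10-fold steps) was given as 48 h continuous exposure, and protein was measured by SRB staining. Percentage growth at each level is [(Ti−Tz)/(C−Tz)]×100, where Tz is time-zero absorbance and C is untreated control.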

[3] = Growth inhibition of human RXF393 cells assessed as cell growth at 10^-5 M after 48 hrs by SRB assay; conditions: RXF 393, 48 h, read-out: Activity
SK-MEL-5 = assay: Growth inhibition of human SK-MEL-5 cells assessed as cell growth at 10^-4 M after 48 hrs by SRB assay; conditions: SK-MEL-5, 48 h, read-out: Activity
[4] = Growth inhibition of human UACC257 cells assessed as cell growth at 10^-7 M after 48 hrs by SRB assay; conditions: UACC-257, 48 h, read-out: Activity
[5] = Growth inhibition of human RXF393 cells assessed as cell growth at 10^-7 M after 48 hrs by SRB assay; conditions: RXF 393, 48 h, read-out: Activity
[6] = Growth inhibition of human UACC257 cells assessed as cell growth at 10^-4 M after 48 hrs by SRB assay; conditions: UACC-257, 48 h, read-out: Activity
SN12C = assay: Growth inhibition of human SN12C cells assessed as cell growth at 10^-7 M after 48 hrs by SRB assay; conditions: read-out: Activity
MDA-MB-435 [7] = assay: Growth inhibition of human MDA-MB-435 cells assessed as cell growth at 10^-7 M after 48 hrs by SRB assay; conditions: MDA-MB-435, 48 h, read-out: Activity
T47D = assay: Growth inhibition of human T47D cells assessed as cell growth at 10^-8 M after 48 hrs by SRB assay; conditions: read-out: Activity
[8] = Growth inhibition of human SF295 cells assessed as cell growth at 10^-8 M after 48 hrs by SRB assay; conditions: SF-295, 48 h, read-out: Activity
NCI-H460 = assay: Growth inhibition of human NCI-H460 cells assessed as cell growth at 10^-6 M after 48 hrs by SRB assay; conditions: NCI-H460, 48 h, read-out: Activity
[9] = Growth inhibition of human BT549 cells assessed as cell growth at 10^-8 M after 48 hrs by SRB assay; conditions: BT-549, 48 h, read-out: Activity; outline: as §1
SW-620 [10] = assay: Growth inhibition of human SW620 cells assessed as cell growth at 10^-4 M after 48 hrs by SRB assay; conditions: SW-620, 48 h, read-out: Activity
HOP-62 [11] = assay: Growth inhibition of human HOP62 cells assessed as cell growth at 10^-6 M after 48 hrs by SRB assay; conditions: HOP-62, 48 h, read-out: Activity
[12] = Growth inhibition of human LOXIMVI cells assessed as cell growth at 10^-5 M after 48 hrs by SRB assay; conditions: LOX IMVI, read-out: Activity
KM12 = assay: Growth inhibition of human KM12 cells assessed as cell growth at 10^-7 M after 48 hrs by SRB assay; conditions: KM12, 48 h, read-out: Activity
[13] = Growth inhibition of human SF539 cells assessed as cell growth at 10^-6 M after 48 hrs by SRB assay; conditions: SF-539, 48 h, read-out: Activity
[14] = Growth inhibition of human NCI-ADR-RES cells assessed as cell growth at 10^-4 M after 48 hrs by SRB assay; conditions: read-out: Activity
MDA-MB-435 [15] = assay: Growth inhibition of human MDA-MB-435 cells assessed as cell growth at 10^-8 M after 48 hrs by SRB assay; conditions: MDA-MB-435, 48 h, read-out: Activity
HOP-62 [16] = assay: Growth inhibition of human HOP62 cells assessed as cell growth at 10^-7 M after 48 hrs by SRB assay; conditions: HOP-62, 48 h, read-out: Activity
[17] = Cytotoxicity against human UACC257 cells after 48 hrs by SRB assay; conditions: UACC-257, 48 h
Outline: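 NCI 60-cell-line panel, 48 h continuous exposure to five 10-fold dilutions from 10^-4 to 10^-8 M. SRB protein staining was read spectrophotometrically, with time-zero, untreated-control and treated absorbances. GI50, TGI and LC50 were derived from the percentage-growth formulas. Values outside the tested range are expressed as more or less than the maximum or minimum concentration.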

HOP-62 [18] = assay: Growth inhibition of human HOP62 cells assessed as cell growth at 10^-5 M after 48 hrs by SRB assay; conditions: HOP-62, 48 h, read-out: Activity
Malme-3M = assay: Growth inhibition of human MALME-3M cells assessed as cell growth at 10^-4 M after 48 hrs by SRB assay; conditions: read-out: Activity
SR = assay: Cytotoxicity against human SR cells after 48 hrs by SRB assay
Outline: (§2)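 NCI 60-cell-line panel of human tumour lines from nine cancer types. Continuous 48 h exposure at five 10-fold dilutions from 10^-4 to 10^-8 M, with 5-FU as positive control. SRB protein stain read spectrophotometrically at time zero, untreated control and each concentration. GI50, TGI and LC50 were derived from the [(Ti−Tz)/(C−Tz)]×100 growth relations, and out-of-range values are given as > or < the tested limits.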

CCRF-CEM = assay: Growth inhibition of human CCRF-CEM cells assessed as cell growth at 10^-4 M after 48 hrs by SRB assay; conditions: read-out: Activity; outline: as §1
[19] = Growth inhibition of human HCT15 cells assessed as cell growth at 10^-8 M after 48 hrs by SRB assay; conditions: HCT-15, 48 h, read-out: Activity
[20] = Growth inhibition of human HOP92 cells assessed as cell growth at 10^-4 M after 48 hrs by SRB assay; conditions: HOP-92, 48 h, read-out: Activity
MCF7 = assay: Growth inhibition of human MCF7 cells assessed as cell growth at 10^-8 M after 48 hrs by SRB assay; conditions: MCF7, 48 h, read-out: Activity
[21] = Growth inhibition of human Hs578T cells assessed as cell growth at 10^-7 M after 48 hrs by SRB assay; conditions: Hs-578T, read-out: Activity
786-0 = assay: Cytotoxicity against human 786-0 cells after 48 hrs by SRB assay; conditions: 786-0, 48 h; outline: as §2
[22] = read-out: LC50 (the source's name)
[23] = read-out: pLC50 (the source's name) (converted)

Cc1ccc(-c2nc3ccc(Cl)cc3c(=O)n2/N=C/c2ccccc2)cc1
growth at 10 µM (SW-620 [1]): 67%
growth at 0.1 µM [2]: 96%
growth at 100 µM (DU-145): 49%
growth at 10 µM [3]: 41%
growth at 100 µM (SK-MEL-5): 34%
growth at 0.1 µM [4]: 99%
growth at 0.1 µM [5]: 101%
growth at 100 µM [6]: 60%
growth at 0.1 µM (SN12C): 92%
growth at 0.1 µM (MDA-MB-435 [7]): 86%
growth at 0.01 µM (T47D): 89%
growth at 0.01 µM [8]: 91%
growth at 1 µM (NCI-H460): 85%
growth at 0.01 µM [9]: 100%
growth at 100 µM (SW-620 [10]): 52%
growth at 1 µM (HOP-62 [11]): 86%
growth at 10 µM [12]: 63%
growth at 0.1 µM (KM12): 97%
growth at 1 µM [13]: 94%
growth at 100 µM [14]: 36%
growth at 0.01 µM (MDA-MB-435 [15]): 98%
growth at 0.1 µM (HOP-62 [16]): 89%
GI50 ([17]; read-out: GI50): > 100 µM
CC50 [17, 22]: > 100 µM
TGI ([17]; read-out: TGI): > 100 µM
GI50 ([17]; read-out: pGI50 (converted)): > 100 µM
CC50 [17, 23]: > 100 µM
TGI ([17]; read-out: pTGI): > 100 µM
growth at 10 µM (HOP-62 [18]): 36%
growth at 100 µM (Malme-3M): 42%
GI50 (SR; read-out: GI50): > 100 µM
CC50 (SR; [22]): > 100 µM
TGI (SR; read-out: TGI): > 100 µM
GI50 (SR; read-out: pGI50 (converted)): > 100 µM
CC50 (SR; [23]): > 100 µM
TGI (SR; read-out: pTGI): > 100 µM
growth at 100 µM (CCRF-CEM): 57%
growth at 0.01 µM [19]: 92%
growth at 100 µM [20]: 15%
growth at 0.01 µM (MCF7): 93%
growth at 0.1 µM [21]: 90%
GI50 (786-0; read-out: GI50): 3.62 µM
CC50 (786-0; [22]): > 100 µM
TGI (786-0; read-out: TGI): > 100 µM
GI50 (786-0; read-out: pGI50 (converted)): 3.63 µM
CC50 (786-0; [23]): > 100 µM
TGI (786-0; read-out: pTGI): > 100 µM
